As usually defined, the Tmax is the time from dosing to the highest level. In general, AUC(0-inf) refers to total exposure, with the tail of the curve extrapolated. The term Cmax denotes the highest concentration seen after dosing. Usually half-life stands for how long it takes for the measured level to halve. One may read the clearance as the volume of plasma or blood freed of the substance per unit of time. Higher therefore signals efficient removal. For orientation: AUC(0-t) means the area under the concentration-time curve up to a stated or last time point. A low value points to low exposure.

These results are taken from ChEMBL document CHEMBL5154683, “A 5-FU Precursor Designed to Evade Anabolic and Catabolic Drug Pathways and Activated by Pd Chemistry In Vitro and In Vivo” (J Med Chem, 2022).

Calls of active or inactive are those of the source. The rule behind the calls is not given here.

Data set [1] can be described thus: Tmax in male Wistar Han rat at 10 mg/kg, po administered as single dose measured upto 24 hrs. In kind it is ADME, organism-based. The settings on record: in vivo. In short, it runs like this: (§1)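 Male jugular-vein-cannulated Wistar Han rats, 263–319 g, single dose. IV: 1 mg/kg as 2 mL/kg of 0.5 mg/mL in 5% DMSO/95% HPCD (20% w/v), not fasted. PO: 10 mg/kg as 5 mL/kg of 2 mg/mL suspension in 5% DMSO/95% tween 80/HPCD vehicle, fasted overnight. Serial cannula blood sampling 0.083/0.25–24 h (n = 3/route); parent quantified by QToF against calibration curve.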

The nature of data set [2]: AUC (0 to infinity) in female Wistar Han rat at 1000 mg/kg, po administered as single dose measured upto 24 hrs. The settings on record: in vivo. In kind it is ADME, organism-based. The arrangement: time < 24 hrs, dose 1000 mg/kg, route po. In short, it runs like this: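 Single oral dose 1000 mg/kg in male and female rats, dosing volume 10 mL/kg (n = 6); animals observed 14 days with clinical checks, functional/neurobehavioral tests and body weight, necropsy on d15; exposure parameters from the toxicokinetic arm of this study.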

A short description of data set [3]: Toxicity in BALB/c nude mouse xenografted with human HCT-116 cells assessed as change in body weight at 75 to 150 mg/kg, po administered via oral gavage measured daily for 7 days. Type of data set: organism-based. The settings on record: in vivo, 168 h, dose 75-150 mg/kg, time 7 day. In short, it runs like this:
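Female BALB/c nude mice, 6–7 weeks, inoculated s.c. with 5 × 10⁵ HCT116 cells in 1:1 Matrigel/PBS; at 200–300 mm³ randomized; Pd resins (2 mg in 50 μL) injected intratumorally (groups 1–3), then oral gavage daily for 7 days with 150 or 75 mg/kg or vehicle; untreated group. Body weight daily, clinical signs twice daily.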

The nature of data set [4]: Cmax in male Wistar Han rat at 10 mg/kg, po administered as single dose measured upto 24 hrs. Type of data set: ADME, organism-based. The arrangement: time < 24 hrs, dose 10 mg/kg, route po. Particulars: in vivo. In short, it runs like this:
as §1

Data set [5] is described as follows: Oral bioavailability in Wistar Han rat at 10 mg/kg administered as single dose measured upto 24 hrs. In kind it is ADME, organism-based. The settings on record: in vivo. In short, it runs like this: as §1
Data set [6] deals with HCT-116. Put plainly: Antiproliferative activity against human HCT-116 cells assessed as reduction in cell viability at 100 uM incubated for 5 days in presence of Pd-resins at 0.8 mg/ml by PrestoBlue dye based assay relative to control. Type of data set: functional. Particulars: time 5 day. The gist of the method: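 HCT116 seeded at 750 cells/well and grown 48 h. Medium then replaced with fresh medium with or without Pd resins (20–160 μg per well; 0.2–1.4 mg/mL). Compound added as 5 μL of a 2 mM stock in 2% DMSO/medium, incubated 5 d. PrestoBlue fluorescence read; values normalised to untreated cells within each resin dilution.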

The nature of data set [7]: Plasma protein binding in human at 5 uM. Type of data set: ADME, cell-free. Particulars: read-out: PPB (converted). The gist of the method: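 Binding of compound at 5 μM measured in rat and human plasma, with compound recovery determined; n = 3.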
Data set [8] can be described thus: Metabolic stability in rat hepatocytes assessed as half life at 1 uM by LC-MS/MS analysis. Type of data set: ADME, cell-based, Hepatocyte. The gist of the method:
(§2)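 Suspended hepatocytes (0.5 × 10⁶ cells/mL) in Williams E medium with 2 mM L-glutamine and 25 mM HEPES at 37 °C, compound added with 0.25% v/v DMSO after preincubation; aliquots quenched into methanol with internal standard at time points, centrifuged, supernatant analyzed by LC-MS/MS; two control compounds included.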

The nature of data set [9]: Metabolic stability in rat hepatocytes assessed as intrinsic clearance at 3 uM measured per 10^6 cells by LC-MS/MS analysis. In kind it is ADME, cell-based, Hepatocyte. Particulars: read-out: CLH. In short, it runs like this: as §2
Data set [10] concerns HCT-116. Put plainly: Antiproliferative activity against human HCT-116 cells assessed as increase in cytotoxicity at 1 uM incubated for 5 days in presence of Pd-resin by PrestoBlue dye based assay. Type of data set: functional, cell-based. The settings on record: time 5.0 day.
Data set [11] is described as follows: Apparent permeability across basolateral to apical side in human Caco-2 cells assessed as drug recovery at 10 uM measured after 120 mins by LC-MS/MS analysis. Particulars: read-out: Drug recovery. Type of data set: ADME, cell-based. The gist of the method: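 Caco-2 cells (P40-60) seeded at 1 × 10⁵ cells/cm² on Transwells, used on day 20; rinsed and equilibrated 40 min in HBSS pH 7.4. Compound at 10 μM in HBSS, 1% v/v DMSO, added apically (A–B) or basolaterally (B–A); 120 min at 37 °C, 5% CO₂. Lucifer yellow monitored monolayer integrity; LC-MS/MS with eight-point calibration; recovery from C₀ and both compartments.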
In general terms: Passage across Caco-2 layers is used to estimate intestinal permeability.

Data set [12] in a line: Clearance in male Wistar Han rat at 1 mg/kg, iv administered as single dose measured upto 24 hrs. In kind it is ADME, organism-based. Particulars: in vivo. In short, it runs like this:
as §1

Data set [13] is described as follows: AUC (0 to t) in male Wistar Han rat at 1 mg/kg, iv administered as single dose measured upto 24 hrs. In kind it is ADME, organism-based. Also on record: dose 1 mg/kg, time < 24 hrs, route iv. Particulars: in vivo. The gist of the method:
as §1

Data set [14] can be described thus: Prodrug conversion in human liver S9 fraction assessed as DH5FU metabolite formation at 1.6 mM incubated for 1 hr in presence of NADPH by 19F-NMR based analysis. In kind it is ADME, subcellular. The settings on record: s9, 1 h, 1600 µM. The gist of the method: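 Compound added as 150 mM stock in DMSO-d₆, preincubated 5 min at 37 °C with enzyme mixture, then NADPH added (1 mM) and incubated 1 h at 37 °C, 600 rpm; controls without NADPH and without enzymes. Stopped with EtOAc, dried under N₂, redissolved in DMSO-d₆, DH5FU detected by ¹⁹F NMR vs authentic sample.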

The nature of data set [15]: Toxicity in female Wistar Han rat assessed as mortality at 1000 mg/kg, po administered as single dose measured over 14 days. Type of data set: organism-based. Particulars: in vivo, 336 h, time > 14 day. In short, it runs like this:
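Single oral dose of 1000 mg/kg at 10 mL/kg to male and female rats (n = 6), then 14 d observation. Morbidity and mortality checked twice daily. Clinical signs recorded predose, twice on dosing day, then daily. FOB on d1, d7 or d14. Body weight on d1, 2, 5, 8, 11 and 14. Gross necropsy on d15.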

Data set [16] can be described thus: Drug metabolism in PBS buffer assessed as dealkylation of parent compound causing metabolite formation at 100 uM in presence of palladium resin. Type of data set: ADME. The gist of the method:
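Prodrug (100 μM in PBS, pH 7.4) shaken at 1200 rpm, 37 °C with 1 mg/mL Pd resins (30 μm). Sampled at 10, 20, 40 min, 1, 3, 6, 24 and 48 h; analyzed by reverse-phase UPLC (C18, 60 °C, UV 254 nm), products identified by retention time against authentic standards.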

Another data set has as its system BXPC-3. Put plainly: Antiproliferative activity against human BxPC-3 cells assessed as increase in cytotoxicity at 1 uM incubated for 5 days in presence of Pd-resin by PrestoBlue dye based assay. In kind it is functional, cell-based. Particulars: time 5.0 day. In short, it runs like this:
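BxPC-3 (RPMI, 10% FBS, 2 mM glutamine) at 2500 cells/well, 48 h attachment, then fresh medium with 1 μM drug/prodrug ± 1 mg/mL Pd resins, 0.1% v/v DMSO, 5 d at 37 °C. Viability by PrestoBlue (10% v/v, 1 h, ex 540/em 590 nm), normalized to DMSO-treated cells; n = 3.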

Turning to `C#CCOc1ncc(F)c(OCC#C)n1`, the Tmax in data set [1] was determined as 15 min. Besides, the AUC(0-inf) in data set [2] is 1470 µg·h/mL. Also, the Activity result in [3] is “Non-Toxic”; with HCT-116 [6] it was 7%; in data set [15], “Non-Toxic”. Moreover, the Cmax in [4] came to 3610 ng/mL. In data set [5], this molecule displayed an F of 187%. Also, the fraction unbound at 5 µM in data set [7] was 0.142. The half-life at 1 µM in data set [8] came to 91 min. In addition, the hepatocyte CLint at 3 µM in [9] turned out to be 3.31 µL/min/1e6 cells. Moreover, the outcome in the data set with HCT-116 [10] and in the data set with BXPC-3 was Active. In addition, the recovery at 2 h, 10 µM in data set [11] was 73.9%. In [12], this molecule registered a clearance of 52.1 mL/min/kg. Also, in [13], the AUC(0-t) at 24 h came out at 0.324 µg·h/mL. The Drug metabolism result in data set [14] is reported as “Metabolite_Notdetected”; in data set [16], “Metabolite_Detected”.
